According to ChEMBL document CHEMBL1153804, “Optimization of a series of quinazolinone-derived antagonists of CXCR3” (Bioorg Med Chem Lett, 2009):
Numbering of substitutions follows the chain as printed. Active and inactive are the calls of the source. No cut-off for these calls is given here.

Key:
[1] = system: Blood; test: Drug level in bleomycin-induced mouse blood at 10 mg/mL, sc; assay type: ADME, tissue-based
[2] = Volume of distribution at steady state in rat at 0.5 mg/kg, iv; assay type: ADME, organism-based; set-up: dose 0.5 mg/kg, route intravenous; settings: in vivo, read-out: Vdss
[3] = Clearance in mouse at 0.5 mg/kg, iv; assay type: ADME, organism-based; set-up: dose 0.5 mg/kg, route intravenous; settings: in vivo
[4] = Mean residence time in cynomolgus monkey at 1 mg/kg, iv; assay type: ADME, organism-based, Macaca fascicularis; set-up: dose 1 mg/kg, route intravenous; settings: in vivo
[5] = target: T1, CXC chemokine receptor 3 (Macaca mulatta, UniProt B8PY99); test: Displacement of [125I]-IP10 from rhesus monkey CXCR3 expressed in human PBMC after 2 hrs in RPMI buffer by scintillation counting
T1 sequence (B8PY99 whole entry): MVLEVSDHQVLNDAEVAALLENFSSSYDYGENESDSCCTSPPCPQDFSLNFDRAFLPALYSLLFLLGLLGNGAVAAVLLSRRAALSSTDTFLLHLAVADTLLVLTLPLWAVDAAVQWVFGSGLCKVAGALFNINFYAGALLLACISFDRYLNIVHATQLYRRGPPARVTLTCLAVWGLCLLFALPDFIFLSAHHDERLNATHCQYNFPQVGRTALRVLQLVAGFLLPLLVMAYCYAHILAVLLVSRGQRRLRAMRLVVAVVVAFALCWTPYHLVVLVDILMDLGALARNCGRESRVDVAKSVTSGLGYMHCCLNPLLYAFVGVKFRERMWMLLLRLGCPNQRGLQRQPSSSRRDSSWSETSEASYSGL
Procedure, shortened: (§1)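 PBMC bearing CXCR3 were co-incubated with antagonist and recombinant human [125I]-IP10 for 2 h at room temperature in RPMI-1640 (no phenol red) with 0.5% BSA. Cells were harvested onto filter plates and bound radioactivity was counted by scintillation. IC50 values are means of three experiments.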

[6] = Oral bioavailability in dog at 2.5 mg/kg; assay type: ADME, organism-based, Canis lupus familiaris; settings: in vivo
[7] = Clearance in rat at 0.5 mg/kg, iv; assay type: ADME, organism-based; set-up: dose 0.5 mg/kg, route intravenous; settings: in vivo
[8] = target: T2, C-X-C chemokine receptor type 3 (Homo sapiens, UniProt P49682); test: Displacement of [125I]-1P10 from human CXCR3 expressed in human PBMC after 2 hrs by scintillation counting in plasma
T2 sequence (P49682 whole entry): T1 sequence (B8PY99 whole entry) with A83T, A259V
Procedure, shortened: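 [125I]-IP10 displacement from CXCR3 on PBMC: cells co-incubated with antagonist and recombinant human [125I]-IP10 for 2 h at room temperature in EDTA-anticoagulated human plasma (from frozen stocks) in place of RPMI buffer. Filter harvest and scintillation counting; IC50 values are means of three experiments.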

[9] = system: Blood; test: Drug level in bleomycin-induced mouse blood at 3 mg/mL, sc; assay type: ADME, tissue-based
[10] = target: T2, C-X-C chemokine receptor type 3; test: Displacement of [125I]-1P10 from human CXCR3 expressed in PBMC after 2 hrs in RPMI buffer by scintillation counting
[11] = Oral bioavailability in cynomolgus monkey at 5 mg/kg; assay type: ADME, organism-based, Macaca fascicularis; settings: in vivo
[12] = Mean residence time in mouse at 0.5 mg/kg, iv; assay type: ADME, organism-based; set-up: dose 0.5 mg/kg, route intravenous; settings: in vivo
[13] = Mean residence time in rat at 0.5 mg/kg, iv; assay type: ADME, organism-based; set-up: dose 0.5 mg/kg, route intravenous; settings: in vivo
[14] = target: Cytochrome P450 3A4 (Homo sapiens, UniProt P08684); test: Inhibition of CYP3A4; assay type: ADME
[15] = target: Cytochrome P450 2C9 (Homo sapiens, UniProt P11712); test: Inhibition of CYP2C9; assay type: ADME
[16] = Volume of distribution at steady state in dog at 1 mg/kg, iv; assay type: ADME, organism-based, Canis lupus familiaris; set-up: dose 1 mg/kg, route intravenous; settings: in vivo, read-out: Vdss
[17] = Oral bioavailability in rat at 2 mg/kg; assay type: ADME, organism-based; settings: in vivo
[18] = Volume of distribution at steady state in mouse at 0.5 mg/kg, iv; assay type: ADME, organism-based; set-up: dose 0.5 mg/kg, route intravenous; settings: in vivo, read-out: Vdss
[19] = Clearance in dog at 1 mg/kg, iv; assay type: ADME, organism-based, Canis lupus familiaris; set-up: dose 1 mg/kg, route intravenous; settings: in vivo
[20] = Clearance in cynomolgus monkey at 1 mg/kg, iv; assay type: ADME, organism-based, Macaca fascicularis; set-up: dose 1 mg/kg, route intravenous; settings: in vivo
[21] = system: Blood; test: Drug level in bleomycin-induced mouse blood at 0.3 mg/mL, sc; assay type: ADME, tissue-based
[22] = system: Mus musculus; test: Effect on bleomycin-induced cellular recruitment in sc dosed mouse assessed as inhibition of cellular infiltration measured 6 days after bleomycin challenge; assay type: functional, organism-based
[23] = target: T3, C-X-C chemokine receptor type 3 (Rattus norvegicus, UniProt Q9JII9); test: Displacement of [125I]-IP10 from rat CXCR3 expressed in human PBMC after 2 hrs in RPMI buffer by scintillation counting; procedure, shortened: as §1
T3 sequence (Q9JII9 whole entry): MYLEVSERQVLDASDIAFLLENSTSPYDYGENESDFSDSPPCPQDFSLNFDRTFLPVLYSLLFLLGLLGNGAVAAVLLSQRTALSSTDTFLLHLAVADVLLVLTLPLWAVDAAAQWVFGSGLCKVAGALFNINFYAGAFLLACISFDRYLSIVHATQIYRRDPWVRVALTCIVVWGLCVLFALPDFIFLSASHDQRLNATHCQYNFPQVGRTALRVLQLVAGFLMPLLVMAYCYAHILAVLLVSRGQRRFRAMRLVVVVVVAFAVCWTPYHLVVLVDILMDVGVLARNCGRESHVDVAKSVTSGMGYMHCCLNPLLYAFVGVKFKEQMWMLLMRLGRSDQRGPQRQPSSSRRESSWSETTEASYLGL

[24] = target: Cytochrome P450 2D6 (Homo sapiens, UniProt P10635); test: Inhibition of CYP2D6; assay type: ADME
[25] = target: T4, C-X-C chemokine receptor type 3 (Canis lupus familiaris, UniProt Q5KSK8); test: Displacement of [125I]-IP10 from dog CXCR3 expressed in human PBMC after 2 hrs in RPMI buffer by scintillation counting; procedure, shortened: as §1
T4 sequence (Q5KSK8 whole entry): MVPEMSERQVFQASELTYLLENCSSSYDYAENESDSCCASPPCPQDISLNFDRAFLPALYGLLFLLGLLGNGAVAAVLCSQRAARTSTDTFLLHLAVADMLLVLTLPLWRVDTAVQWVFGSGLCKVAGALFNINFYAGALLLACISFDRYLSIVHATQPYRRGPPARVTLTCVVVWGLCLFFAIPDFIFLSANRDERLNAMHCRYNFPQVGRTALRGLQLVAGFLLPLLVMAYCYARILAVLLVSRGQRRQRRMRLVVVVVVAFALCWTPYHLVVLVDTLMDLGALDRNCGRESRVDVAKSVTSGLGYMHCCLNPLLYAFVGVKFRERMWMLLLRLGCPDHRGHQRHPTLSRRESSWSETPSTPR

[26] = Volume of distribution at steady state in cynomolgus monkey at 1 mg/kg, iv; assay type: ADME, organism-based, Macaca fascicularis; set-up: dose 1 mg/kg, route intravenous; settings: in vivo, read-out: Vdss

Sequence of Cytochrome P450 2C9 (P11712 whole entry): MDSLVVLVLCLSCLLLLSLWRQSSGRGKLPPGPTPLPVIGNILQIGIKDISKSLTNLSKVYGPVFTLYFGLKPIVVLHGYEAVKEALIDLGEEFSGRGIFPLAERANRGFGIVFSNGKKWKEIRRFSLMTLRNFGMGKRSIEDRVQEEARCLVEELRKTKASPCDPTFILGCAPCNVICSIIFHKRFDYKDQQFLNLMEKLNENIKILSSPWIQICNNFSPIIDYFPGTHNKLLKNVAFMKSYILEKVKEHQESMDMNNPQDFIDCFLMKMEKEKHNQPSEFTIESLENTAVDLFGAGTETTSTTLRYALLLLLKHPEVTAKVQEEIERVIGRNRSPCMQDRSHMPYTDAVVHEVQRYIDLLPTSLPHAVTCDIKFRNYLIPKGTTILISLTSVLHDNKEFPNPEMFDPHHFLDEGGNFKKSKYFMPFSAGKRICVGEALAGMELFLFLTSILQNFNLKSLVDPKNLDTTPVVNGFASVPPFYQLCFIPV
Sequence of Cytochrome P450 2D6 (P10635 whole entry): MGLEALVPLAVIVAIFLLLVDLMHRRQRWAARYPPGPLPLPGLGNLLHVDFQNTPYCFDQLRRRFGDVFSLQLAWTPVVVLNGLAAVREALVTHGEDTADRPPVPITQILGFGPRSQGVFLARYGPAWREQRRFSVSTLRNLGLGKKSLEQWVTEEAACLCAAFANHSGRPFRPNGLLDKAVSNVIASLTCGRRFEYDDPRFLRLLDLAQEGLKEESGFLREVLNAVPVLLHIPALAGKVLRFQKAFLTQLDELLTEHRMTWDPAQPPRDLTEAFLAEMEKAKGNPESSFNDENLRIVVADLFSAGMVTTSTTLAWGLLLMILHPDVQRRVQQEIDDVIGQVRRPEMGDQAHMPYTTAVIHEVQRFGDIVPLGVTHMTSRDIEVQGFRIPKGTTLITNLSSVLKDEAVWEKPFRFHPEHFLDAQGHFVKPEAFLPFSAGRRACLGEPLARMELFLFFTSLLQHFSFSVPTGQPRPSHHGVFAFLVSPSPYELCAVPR
Sequence of Cytochrome P450 3A4 (P08684 whole entry): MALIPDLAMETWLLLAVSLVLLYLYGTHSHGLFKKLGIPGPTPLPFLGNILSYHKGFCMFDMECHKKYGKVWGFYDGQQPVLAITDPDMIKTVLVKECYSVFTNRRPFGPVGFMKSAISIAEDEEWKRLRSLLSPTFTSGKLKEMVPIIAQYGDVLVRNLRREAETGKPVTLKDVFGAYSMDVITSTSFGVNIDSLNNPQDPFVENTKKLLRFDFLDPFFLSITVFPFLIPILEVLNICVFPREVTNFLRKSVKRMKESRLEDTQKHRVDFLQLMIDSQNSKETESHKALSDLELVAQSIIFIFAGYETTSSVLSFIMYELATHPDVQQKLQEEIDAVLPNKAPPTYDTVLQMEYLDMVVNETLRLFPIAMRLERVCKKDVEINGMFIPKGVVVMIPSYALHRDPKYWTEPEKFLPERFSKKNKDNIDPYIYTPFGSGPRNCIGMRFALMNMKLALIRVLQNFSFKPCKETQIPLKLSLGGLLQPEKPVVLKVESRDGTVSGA

Drug uptake [1]: 35 ng/mL
Vd [2]: 2.5 L/kg
clearance [3]: 13 mL/min/kg
MRT [4]: 1.6 h
IC50 [5]: 2 nM
bioavailability [6]: 25%
clearance [7]: 65 mL/min/kg
IC50 [8]: 6 nM
Drug uptake [9]: 18 ng/mL
IC50 [10]: 1 nM
bioavailability [11]: 14%
MRT [12]: 1.1 h
MRT [13]: 0.65 h
Activity [14]: Active
Activity [15]: Active
Vd [16]: 1.1 L/kg
bioavailability [17]: 26%
Vd [18]: 0.8 L/kg
clearance [19]: 7.5 mL/min/kg
clearance [20]: 14.5 mL/min/kg
Drug uptake [21]: 6 ng/mL
IC50 [23]: 4 nM
Activity [24]: Active
IC50 [25]: 5 nM
Vd [26]: 1.4 L/kg
Structure (SMILES): CCS(=O)(=O)CCN(C(=O)Cc1ccc(F)c(C(F)(F)F)c1)[C@H](C)c1nc2ncccc2c(=O)n1-c1ccc(OCC(F)(F)F)cc1
Activity [22]: Active
